In ChEMBL document CHEMBL4699413, “Structure-guided discovery of selective methionyl-tRNA synthetase inhibitors with potent activity against Trypanosoma brucei” (RSC Med Chem, 2020):

Tests used:
[1] = tested on: Trypanosoma brucei brucei; test: Antitrypanosomal activity against blood stream form of Trypanosoma brucei brucei 427 assessed as parasite growth inhibition incubated for 48 hrs by alamar blue dye based assay; format: functional, organism-based; details: Trypanosoma brucei, 427, 48 h
In short: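 Bloodstream-form BSF 427 parasites in HMI-9 with 10% heat-inactivated FBS and penicillin/streptomycin, 37 °C, 5% CO₂; 10 000 cells/well initial inoculum; serial 3-fold dilutions in triplicate; Alamar Blue read at 48 h. Pentamidine control.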

[2] = Cytotoxicity against human WIL2-NS cells assessed as reduction in cell viability after 48 hrs by alamar blue dye based assay
In short: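 CRL-8155 lymphocytic cells in RPMI with 10% heat-inactivated FBS, 2 mM L-glutamine, 0.4 mM sodium pyruvate, penicillin/streptomycin, 37 °C, 5% CO₂; 30 000 cells/well; quadruplicate serial 3-fold dilutions from 50 µM (or 25 µM); AlamarBlue at 48 h, 50 µM quinacrine as background; percent inhibition versus untreated wells; single experiment.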

[3] = Cytotoxicity against human HepG2 cells assessed as reduction in cell viability after 48 hrs by alamar blue dye based assay
[4] = target: T1, Methionine--tRNA ligase, mitochondrial (Homo sapiens, UniProt Q96GW9); test: Inhibition of mitochondrial MetRS-mediated mitochondrial protein synthesis in human HepG2 cells measured after 6 days by ELISA; format: cell-based
T1 sequence (Q96GW9 whole entry): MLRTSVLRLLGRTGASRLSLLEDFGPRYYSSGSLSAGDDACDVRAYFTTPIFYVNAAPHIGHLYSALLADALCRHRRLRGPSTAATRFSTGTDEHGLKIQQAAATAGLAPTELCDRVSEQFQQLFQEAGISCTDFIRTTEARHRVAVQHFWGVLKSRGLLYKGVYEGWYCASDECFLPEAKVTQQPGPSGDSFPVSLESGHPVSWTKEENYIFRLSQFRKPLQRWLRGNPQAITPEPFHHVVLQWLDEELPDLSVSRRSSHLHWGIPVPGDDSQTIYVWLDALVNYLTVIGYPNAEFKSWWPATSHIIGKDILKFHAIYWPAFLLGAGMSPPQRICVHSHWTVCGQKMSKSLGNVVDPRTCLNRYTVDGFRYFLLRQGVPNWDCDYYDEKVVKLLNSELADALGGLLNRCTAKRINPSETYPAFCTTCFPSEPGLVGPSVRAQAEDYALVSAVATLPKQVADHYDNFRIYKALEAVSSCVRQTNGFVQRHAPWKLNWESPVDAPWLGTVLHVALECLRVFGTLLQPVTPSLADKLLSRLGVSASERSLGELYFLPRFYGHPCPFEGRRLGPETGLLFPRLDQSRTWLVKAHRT
In short: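 HepG2 seeded 6000 cells/well on collagen-coated plates, grown 24 h in DMEM/F12 with 10% FBS, pyruvate, antibiotics; then serial 3-fold dilutions from 25 µM in duplicate, 6 days at 37 °C, medium with compound refreshed every 48 h; paraformaldehyde-fixed, COX-1 quantified by in-cell ELISA. Chloramphenicol control.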

[5] = tested on: mitochondrial MetRS (mitochondrial protein synthesis); test: Selectivity index, ratio of EC50 for inhibition of mitochondrial MetRS-mediated mitochondrial protein synthesis in human HepG2 cells to EC50 for antitrypanosomal activity against blood stream form of Trypanosoma brucei brucei 427; format: toxicity, cell-based; details: read-out: Ratio EC50
[6] = Ratio of drug level in brain to plasma in Swiss Webster mouse at 5 mg/kg, ip measured after 60 mins by LC-MS analysis; format: ADME, organism-based; details: 1 h
In short: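 Swiss Webster mice, triplicate, 5 mg kg⁻¹ IP in 7% Tween80, 5% DMSO, 3% EtOH in saline; plasma and brain collected 1 h post-dose; brain homogenized in water, extracts measured by LC-MS/MS; brain levels corrected for 3% v/w blood content.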

[7] = Inhibition of recombinant N-terminal His6-tagged trypanosoma brucei brucei 427 Methionyl-tRNA synthetase (237 to 773 residues) expressed in Escherichia coli assessed as ATP depletion using L-methionine and tRNA as substrate by Kinase-Glo luminescence assay

| SMILES | EC50 [1] [nM] | CC50 at 48 h [2] [nM] | CC50 at 48 h [3] [nM] | EC50 [4] [nM] | selectivity ratio [5] | BPR [6] [%] | IC50 [7] [nM] |
| --- | --- | --- | --- | --- | --- | --- | --- |
| COc1cc(Cl)c(-c2cccc3nc(Cc4nc5nc(F)ccc5[nH]4)cn23)cc1OC | 7.2 | > 25000 | > 25000 | 316 | 45 | 0 |  |
| CCn1c(Cc2ccc(Cl)cc2Cl)cn(Cc2nc3c(Cl)cc(Cl)cc3[nH]2)c1=O | 1600 | 38200 | 43700 |  |  |  |  |
| CCn1c(Cc2ccc(Cl)cc2Cl)cn(Cc2nc3cc(C(F)(F)F)ccc3[nH]2)c1=O | > 2000 | > 50000 | > 50000 |  |  |  |  |
| COc1cc(-c2cccc3nc(Cc4nc5nc(Cl)ccc5[nH]4)cn23)c(Cl)cc1Cl | 3.5 | 9500 | > 50000 | 507 | 145 | 0 |  |
| COc1cc(Cl)c(-c2cccc3nc(Cc4nc5nc(Cl)ccc5[nH]4)cn23)cc1OC | 3.1 | 19000 | 28200 | 478 | 154 | 0.5 |  |
| CCn1c(Cc2ccc(Cl)cc2Cl)cn(Cc2nc3cc(C)ccc3[nH]2)c1=O | 110 | > 50000 | > 50000 |  |  |  |  |
| O=c1[nH]c(Cc2ccc(Cl)cc2Cl)cn1Cc1nc2ccccc2[nH]1 | 350 |  |  |  |  |  | < 40 |
| CCn1c(Cc2ccc(Cl)cc2Cl)cn(Cc2nc3c(F)cccc3[nH]2)c1=O | 31 | 45000 | > 50000 |  |  |  |  |
| Clc1ccc(-c2cccc3nc(Cc4nc5nc(Cl)ccc5[nH]4)cn23)c(Cl)c1 | 64 | 16100 | 43200 |  |  |  |  |
| N=C(N)c1ccc(OCCCCCOc2ccc(C(=N)N)cc2)cc1 [PENTAMIDINE] | 1.7 |  |  |  |  |  |  |
| CC(C)n1c(Cc2ccc(Cl)cc2Cl)cn(Cc2nc3nc(F)ccc3[nH]2)c1=O | 2.3 | > 50000 | > 50000 |  |  |  |  |
| O=c1n(Cc2nc3nc(F)ccc3[nH]2)cc(Cc2ccc(Cl)cc2Cl)n1C1CCOCC1 | 5.8 | > 50000 | > 50000 |  |  |  |  |
| COc1ccc(Cc2cn(Cc3nc4nc(Cl)ccc4[nH]3)c(=O)n2CC(F)F)c(Cl)c1 | 3.6 | > 50000 | > 50000 |  |  |  |  |
| COc1ccc(-c2cccc3nc(Cc4nc5nc(F)ccc5[nH]4)cn23)c(Cl)c1 | 59 | 15700 | > 50000 |  |  |  |  |
| COc1ccc(-c2nccn3c(=O)n(Cc4nc5nc(Cl)ccc5[nH]4)cc23)c(Cl)c1 | 31 | > 50000 | > 50000 |  |  |  |  |
| CCCn1c(Cc2ccc(Cl)cc2Cl)cn(Cc2nc3nc(F)ccc3[nH]2)c1=O | 5.1 | > 50000 | > 50000 | 195 | 38 | 5.5 |  |
| O=c1n(Cc2nc3nc(F)ccc3[nH]2)cc(Cc2ccc(Cl)cc2Cl)n1C1CCCCC1 | 16 | 30400 | 33200 |  |  |  |  |
| COc1cc(-c2cccc3nc(Cc4nc5nc(F)ccc5[nH]4)cn23)c(Cl)cc1Cl | 8.4 | 10400 | > 50000 | 1750 | 203 | 0.6 |  |
| COc1ccc(-c2cccc3nc(Cc4nc5nc(Cl)ccc5[nH]4)cn23)c(Cl)c1 | 24 | 13000 | > 50000 |  |  |  |  |
| O=c1n(Cc2nc3nc(F)ccc3[nH]2)cc(Cc2ccc(Cl)cc2Cl)n1CC1(O)CCOCC1 | 4.6 | > 50000 | > 50000 |  |  |  |  |
| CCn1c(Cc2ccc(OC)cc2Cl)cn(Cc2nc3nc(Cl)ccc3[nH]2)c1=O | 1 | > 50000 | > 50000 | 39 | 39 | 0 |  |
| CCn1c(Cc2ccc(Cl)cc2Cl)cn(Cc2nc3nc(Cl)ccc3[nH]2)c1=O | 1.6 | > 50000 | > 50000 | 42 | 26 | 9.6 |  |
| O=c1n(Cc2nc3nc(F)ccc3[nH]2)cc(Cc2ccc(Cl)cc2Cl)n1CC1CCOCC1 | 3 | > 50000 | > 50000 |  |  |  |  |

| SMILES | EC50 [1] [nM] | CC50 at 48 h [2] [nM] | CC50 at 48 h [3] [nM] | EC50 [4] [nM] | selectivity ratio [5] | BPR [6] [%] | IC50 [7] [nM] |
| --- | --- | --- | --- | --- | --- | --- | --- |
| CCn1c(Cc2ccc(Cl)cc2Cl)cn(Cc2nc3c(Cl)cccc3[nH]2)c1=O | 210 | > 50000 | > 50000 |  |  |  |  |
| CCn1c(Cc2ccc(OC)cc2Cl)cn(Cc2nc3nc(F)ccc3[nH]2)c1=O | 1.8 | > 50000 | > 50000 | 75 | 42 | 0 |  |
| O=c1n(Cc2nc3nc(F)ccc3[nH]2)cc(Cc2ccc(Cl)cc2Cl)n1CC(F)F | 5.9 | 33300 | > 50000 | 175 | 30 | 0 |  |
| CCn1c(Cc2ccc(Cl)cc2Cl)cn(Cc2nc3cc(Cl)ccc3[nH]2)c1=O | 69 | 27100 | 45300 |  |  |  |  |
| CCn1c(Cc2ccc(Cl)cc2Cl)cn(Cc2nc3cnccc3[nH]2)c1=O | 390 | > 50000 | > 50000 |  |  |  |  |
| CCCn1c(Cc2ccc(Cl)cc2Cl)cn(Cc2nc3nc(Cl)ccc3[nH]2)c1=O | ≤ 0.9 | 37800 | 26400 |  |  |  |  |
| CCn1c(Cc2ccc(Cl)cc2Cl)cn(Cc2nc3ccccc3o2)c1=O | > 2000 | > 50000 | > 50000 |  |  |  |  |
| O=c1n(Cc2nc3nc(Cl)ccc3[nH]2)cc(Cc2ccc(Cl)cc2Cl)n1CC(F)F | 3 | > 50000 | > 50000 | 430 | 143 | 0 |  |
| CCn1c(Cc2ccc(Cl)cc2Cl)cn(Cc2nc3cc(Cl)c(Cl)cc3[nH]2)c1=O | 660 | 31600 | 31300 |  |  |  |  |
| CCOc1ccc(-c2cccc3nc(Cc4nc5nc(Cl)ccc5[nH]4)cn23)c(Cl)c1 | 1900 |  |  |  |  |  |  |
| Cc1ccc(-c2cccc3nc(Cc4nc5nc(Cl)ccc5[nH]4)cn23)c(Cl)c1 | > 2000 |  |  |  |  |  |  |
| CCn1c(Cc2ccc(Cl)cc2Cl)cn(Cc2nc3c(F)c(F)ccc3[nH]2)c1=O | 26 | 41000 | 40600 |  |  |  |  |
| CCn1c(Cc2ccc(Cl)cc2Cl)cn(Cc2nc3ncccc3[nH]2)c1=O | 17 | > 50000 | > 50000 |  |  |  |  |
| CCN(CC)CCCC(C)Nc1c2ccc(Cl)cc2nc2ccc(OC)cc12 (configuration not stated) [QUINACRINE] |  | 4800 | 7600 |  |  |  |  |
| COc1ccc(-c2cncc3nc(Cc4nc5nc(Cl)ccc5[nH]4)cn23)c(Cl)c1 | 32 | > 50000 | > 50000 |  |  |  |  |
| CCn1c(Cc2ccc(Cl)cc2Cl)cn(Cc2nc3cc(Cl)c(F)cc3[nH]2)c1=O | 220 | 20900 | 29800 |  |  |  |  |
| O=C(N[C@H](CO)[C@H](O)c1ccc([N+](=O)[O-])cc1)C(Cl)Cl [CHLORAMPHENICOL] |  |  |  | 7900 |  |  |  |
| CCn1c(Cc2ccc(Cl)cc2Cl)cn(Cc2nc3ccccc3[nH]2)c1=O | 40 | > 50000 | > 50000 |  |  |  |  |
| CCn1c(Cc2ccc(Cl)cc2Cl)cn(Cc2nc3nc(F)ccc3[nH]2)c1=O | 3.4 | > 50000 | > 50000 | 290 | 85 | 0.1 |  |
| COc1ccc(-c2cccn3cc(Cc4nc5nc(Cl)ccc5[nH]4)nc23)c(Cl)c1 | > 2000 |  |  |  |  |  |  |
| Clc1cc(Cl)cc(-c2cccc3nc(Cc4nc5nc(Cl)ccc5[nH]4)cn23)c1 | 196 |  |  |  |  |  |  |
| FC(F)(F)c1ccc(-c2cccc3nc(Cc4nc5nc(Cl)ccc5[nH]4)cn23)c(Cl)c1 | 1780 |  |  |  |  |  |  |
